According to ChEMBL document CHEMBL3580554, “Design, synthesis, and anticonvulsant activity of new hybrid compounds derived from 2-(2,5-dioxopyrrolidin-1-yl)propanamides and 2-(2,5-dioxopyrrolidin-1-yl)butanamides” (J Med Chem, 2015):

Tests used:
Mus musculus [1] = assay: Anticonvulsant activity in Swiss mouse assessed as protection against seizures at 300 mg/kg, ip dosed 0.25 hrs before initiation of maximal electroconvulsions by maximal electroshock test; type: functional
How it was run: (§1)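 Mice were dosed i.p. at a fixed 300 or 100 mg/kg (6 Hz: 100 mg/kg only). Protection was then scored against MES, sc PTZ or 6 Hz seizures at pretreatment times of 0.25, 0.5, 1 and 2 h. Groups were four mice, scored as number protected / number tested. This also gives the time course and time of peak effect.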

Mus musculus [2] = assay: Anticonvulsant activity in Swiss mouse assessed as protection against seizures at 300 mg/kg, ip dosed 0.5 hrs before initiation of maximal electroconvulsions by maximal electroshock test; type: functional; how it was run: as §1
Mus musculus [3] = assay: Anticonvulsant activity in Swiss mouse assessed as protection against seizures at 300 mg/kg, ip dosed 1 hr before initiation of maximal electroconvulsions by maximal electroshock test; type: functional; how it was run: as §1
Mus musculus [4] = assay: Anticonvulsant activity in Swiss mouse assessed as protection against seizures at 300 mg/kg, ip dosed 2 hrs before initiation of maximal electroconvulsions by maximal electroshock test; type: functional; how it was run: as §1
Mus musculus [5] = assay: Anticonvulsant activity in Swiss mouse assessed as protection against seizures at 100 mg/kg, ip dosed 0.25 hrs before initiation of maximal electroconvulsions by maximal electroshock test; type: functional; how it was run: as §1
Mus musculus [6] = assay: Anticonvulsant activity in Swiss mouse assessed as protection against seizures at 100 mg/kg, ip dosed 0.5 hrs before initiation of maximal electroconvulsions by maximal electroshock test; type: functional; how it was run: as §1
Mus musculus [7] = assay: Anticonvulsant activity in Swiss mouse assessed as protection against seizures at 100 mg/kg, ip dosed 1 hr before initiation of maximal electroconvulsions by maximal electroshock test; type: functional; how it was run: as §1
Mus musculus [8] = assay: Anticonvulsant activity in Swiss mouse assessed as protection against seizures at 100 mg/kg, ip dosed 2 hrs before initiation of maximal electroconvulsions by maximal electroshock test; type: functional; how it was run: as §1
Mus musculus [9] = assay: Anticonvulsant activity in ip dosed Swiss mouse assessed as protection against seizures measured at 0.25 hrs of time to peak effect by maximal electroshock test; type: functional
How it was run: (§2)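 Median effective doses (ED50, mg/kg) were determined i.p. in mice at the time of peak effect in the MES, sc PTZ or 6 Hz tests. Only compounds giving at least 50% protection at 100 mg/kg in that test were taken forward.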

Rattus norvegicus [10] = species: Rattus norvegicus; assay: Inhibition of [3H]BTX binding to sodium channel site 2 in rat cerebral cortex synaptosomes at 100 uM incubated for 60 mins by scintillation counting based radioligand displacement assay; type: subcellular
How it was run: (§3)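 Synaptoneurosomal preparations from rat cerebral cortex were used. The read-out was inhibition of specific [3H]BTX binding to the voltage-sensitive sodium channel (site 2), expressed as % inhibition of control specific binding. Compounds were tested at 1, 10, 100 and 500 μM. Inhibition above 50% was taken as significant.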

Rattus norvegicus [11] = species: Rattus norvegicus; assay: Inhibition of [3H]BTX binding to sodium channel site 2 in rat cerebral cortex synaptosomes at 10 uM incubated for 60 mins by scintillation counting based radioligand displacement assay; type: subcellular; how it was run: as §3
Rattus norvegicus [12] = species: Rattus norvegicus; assay: Inhibition of [3H]BTX binding to sodium channel site 2 in rat cerebral cortex synaptosomes at 1 uM incubated for 60 mins by scintillation counting based radioligand displacement assay; type: subcellular; how it was run: as §3
Rattus norvegicus [13] = species: Rattus norvegicus; assay: Inhibition of [3H]BTX binding to sodium channel site 2 in rat cerebral cortex synaptosomes at 500 uM incubated for 60 mins by scintillation counting based radioligand displacement assay; type: subcellular; how it was run: as §3
Liver microsome = assay: Drug level in human liver microsomes treated with 50 uM 1-(1-Oxo-1-{4-[3-(trifluoromethyl)phenyl]piperazin-1-yl}-propan-2-yl)pyrrolidine-2,5-dione assessed as compound formation in presence of NADPH regeneration system pre-incubated at 37 degC for 5 min and measured 2 hrs after post NADPH system addition by UPLC and LC-MS/MS method; type: ADME
How it was run: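 The compound was incubated 2 h with human liver microsomes. Metabolites were detected by full-scan chromatogram and identified by LC/MS from their [M+H]+ molecular masses.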

Mus musculus [14] = species: Mus musculus; assay: Protective index, ratio of neurotoxic TD50 in Swiss mouse by Chimney test to anticonvulsant ED50 in Swiss mouse measured at 0.5 hrs of time to peak effect by maximal electroshock test
How it was run: (§4)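 Protective index was calculated as TD50 (chimney test, mouse, i.p.) divided by ED50 from the matching MES, sc PTZ or 6 Hz test, both taken at the time of peak effect.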

Mus musculus [15] = assay: Anticonvulsant activity in ip dosed Swiss mouse assessed as protection against seizures measured at 0.5 hrs of time to peak effect by maximal electroshock test; type: functional; how it was run: as §2
Mus musculus [16] = assay: Anticonvulsant activity in ip dosed Swiss mouse assessed as protection against seizures measured at 0.5 hrs of time to peak effect by subcutaneous pentylenetetrazole seizure test; type: functional; how it was run: as §2
Mus musculus [17] = assay: Anticonvulsant activity in ip dosed Swiss mouse assessed as protection against seizures measured at 0.5 hrs of time to peak effect by 6 Hz test by 6 Hz psychomotor seizure test; type: functional; how it was run: as §2
[18] = Toxicity in ip dosed Swiss mouse assessed as induction of motor performance impairment measured within 60 seconds measured at 0.5 hrs of time to peak effect by Chimney test; type: organism-based; settings: in vivo
How it was run: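 Neurotoxicity was measured i.p. in mice by the chimney test for motor impairment. It was given as the median neurotoxic dose (TD50, mg/kg) at the time of peak effect.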

Mus musculus [19] = species: Mus musculus; assay: Protective index, ratio of neurotoxic TD50 in Swiss mouse by Chimney test to anticonvulsant ED50 in Swiss mouse measured at 0.5 hrs of time to peak effect by 6 Hz test by 6 Hz psychomotor seizure test; type: functional; how it was run: as §4
Rattus norvegicus [20] = species: Rattus norvegicus; assay: Inhibition of [125I]omega-conotoxin GVIA binding to N-type calcium channel in rat cerebral cortex synaptosomes at 100 uM incubated for 30 mins by scintillation counting based radioligand displacement assay; type: subcellular

Structure (SMILES)	Activity (Mus musculus [1]) [%]	Activity (Mus musculus [2]) [%]	Activity (Mus musculus [3]) [%]	Activity (Mus musculus [4]) [%]	Activity (Mus musculus [5]) [%]	Activity (Mus musculus [6]) [%]	Activity (Mus musculus [7]) [%]	Activity (Mus musculus [8]) [%]	further results
CC(C(=O)N1CCN(c2cccc(F)c2)CC1)N1C(=O)CCC1=O (racemic)	100	50	75	100	75	0	0	0	ED50 (Mus musculus [9]): 137 mg/kg
CCC(C(=O)N1CCN(c2ccccc2C(F)(F)F)CC1)N1C(=O)CCC1=O (racemic)	25	25	0	0					
CC(C(=O)N1CCN(c2ccc(Cl)cc2)CC1)N1C(=O)CCC1=O (racemic)	100	100	0	0	50	25	0	0	
CC(C(=O)N1CCN(c2ccc(C(F)(F)F)cc2)CC1)N1C(=O)CCC1=O (racemic)	25	25	0	0					
CCC(C(=O)N1CCN(c2ccccc2)CC1)N1C(=O)CCC1=O (racemic)	75	75	75	25	25	25	0	0	ED50 (Mus musculus [9]): 149 mg/kg
CCC(C(=O)N1CCN(c2cccc(C)c2)CC1)N1C(=O)CCC1=O (racemic)	100	100	75	0	50	0	0	0	
Cc1cccc(N2CCN(C(=O)C(C)N3C(=O)CCC3=O)CC2)c1 (racemic)	100	50	0	0	0	0	0	0	
NC(=O)N1c2ccccc2C=Cc2ccccc21									inhibition (Rattus norvegicus [10]): 17.4%; inhibition (Rattus norvegicus [11]): 4.6%; inhibition (Rattus norvegicus [12]): 2.7%; inhibition (Rattus norvegicus [13]): 33.6%
O=C(C(CO)N1C(=O)CCC1O)N1CCN(c2cccc(C(F)(F)F)c2)CC1 (stereo not drawn)									Drug metabolism (Liver microsome): metabolite_detected
CCC(C(=O)N1CCN(c2cccc(F)c2)CC1)N1C(=O)CCC1=O (racemic)	75	100	75	0	0	0	0	0	
CC(C(=O)N1CCN(c2ccccc2F)CC1)N1C(=O)CCC1=O (racemic)	100	50	50	25	75	0	0	0	ED50 (Mus musculus [9]): 151 mg/kg
CCC(C(=O)N1CCOCC1)N1C(=O)CCC1=O (racemic)	0	0	0	0					
O=C(C(CO)N1C(=O)CC(O)C1=O)N1C=CN(c2cccc(C(F)(F)F)c2)CC1 (stereo not drawn)									Drug metabolism (Liver microsome): metabolite_detected
COC[C@@H](NC(C)=O)C(=O)NCc1ccccc1 [LACOSAMIDE]									Ratio TD50/ED50 (Mus musculus [14]): 3.6; ED50 (Mus musculus [15]): 9.4 mg/kg; ED50 (Mus musculus [16]): > 500 mg/kg; ED50 (Mus musculus [17]): 6.4 mg/kg; TD50 at 0.5 h [18]: 33.7 mg/kg; Ratio TD50/ED50 (Mus musculus [19]): 5.26
CC(C(=O)N1CCN(c2ccc(F)cc2)CC1)N1C(=O)CCC1=O (racemic)	100	50	25	50	75	0	0	0	ED50 (Mus musculus [9]): 130 mg/kg
CC(C(=O)N1CCOCC1)N1C(=O)CCC1=O (racemic)	0	0	0	0					
COc1cccc(N2CCN(C(=O)C(C)N3C(=O)CCC3=O)CC2)c1 (racemic)	75	50	0	0	25	0	0	0	
CCC(C(=O)N1CCN(c2ccc(Cl)cc2)CC1)N1C(=O)CCC1=O (racemic)	0	0	25	25					
CCCC(CCC)C(=O)O [VALPROIC ACID]									ED50 (Mus musculus [17]): 130 mg/kg
CC(C(=O)N1CCN(c2ccccc2Cl)CC1)N1C(=O)CCC1=O (racemic)	0	0	25	0					
CC(C(=O)N1CCN(c2ccccc2)CC1)N1C(=O)CCC1=O (racemic)	100	50	50	0	50	0	0	0	ED50 (Mus musculus [9]): 164 mg/kg
CCC(C(=O)N1CCN(c2ccc(F)cc2)CC1)N1C(=O)CCC1=O (racemic)	0	25	25	0					
CCC(C(=O)N1CCN(c2ccc(C(F)(F)F)cc2)CC1)N1C(=O)CCC1=O (racemic)	25	0	0	0					
CCC(C(=O)N1CCN(c2ccccc2F)CC1)N1C(=O)CCC1=O (racemic)	100	100	50	0	0	0	0	0	
CCC(C(=O)N1CCN(c2cccc(Cl)c2)CC1)N1C(=O)CCC1=O (racemic)	75	50	100	25	50	50	0	0	ED50 (Mus musculus [15]): 138 mg/kg
CCC(C(=O)N1CCN(c2cccc(OC)c2)CC1)N1C(=O)CCC1=O (racemic)	25	0	0	0					
CCC(C(=O)N1CCN(c2ccccc2Cl)CC1)N1C(=O)CCC1=O (racemic)	50	25	50	0					
CC1(C)O[C@@H]2[C@@H](CO[C@@]3(COS(N)(=O)=O)OC(C)(C)O[C@@H]23)O1									inhibition (Rattus norvegicus [20]): 3.1%
CC(C(=O)N1C=CN(c2cccc(C(F)(F)F)c2)CC1)N1C(=O)CCC1=O (stereo not drawn)									Drug metabolism (Liver microsome): metabolite_detected
CC(C(=O)N1CCN(c2ccc(O)c(C(F)(F)F)c2)CC1)N1C(=O)CCC1=O (stereo not drawn)									Drug metabolism (Liver microsome): metabolite_detected
